This note sets out measurements from the RNAGym collection of RNA variant scans (doi:10.1002/anie.201605470).

B1: Osa-1-4 twister ribozyme (parent)
chain: CCGCCUAACACUGCCAAUGCCGGUCCCAAGCCCGGAUAAAAGUGGAGGGGGCGG

In this data set the parent is B1. The experiment in a line: self-cleavage, relative activity (ratio to wild type); higher = more cleavage; co-transcriptional. The method in brief: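 Relative activity is the fraction cleaved divided by that of the wild-type ribozyme. The library came from a DNA template for a 54-nucleotide Oryza sativa twister ribozyme, doped at the 48 positions downstream of the cleavage site with 97 % wild-type base and 1 % of each other base. After 2 h of in vitro transcription at 37 °C with co-transcriptional self-cleavage, the RNA was reverse-transcribed with a template-switching oligonucleotide, amplified by PCR and deep-sequenced, and reads with or without upstream sequence gave the cleavage status.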
On to A36U A7G, for which the self-cleavage was found to be 0.38.

Consider A36U A7C, for which the self-cleavage was 0.04.

Take A38C C21G: the self-cleavage amounted to 0.07.

A38C C21A: the self-cleavage came to 0.27.

Consider A38C C21U, for which the self-cleavage is 0.92.

For A36U G13C, the self-cleavage was 0.03.

For A36U G13U, the self-cleavage is 0.03.

Regarding A36U G13A, the self-cleavage stood at 0.14.

As to A36U G19A, the self-cleavage worked out at 0.48.

Turning to A36U G19U, the self-cleavage was 0.93.

A36U G19C: the self-cleavage amounted to 0.67.

As to A36G C52A, the self-cleavage was determined as 1.01.

A36G C52U: the self-cleavage came out at 1.02.

As for A36G C52G, the self-cleavage was 1.04.

Regarding A36G U37G, the self-cleavage came to 1.03.

For A36G U37C, the self-cleavage is 1.04.

A36G U37A: the self-cleavage came to 1.02.

A36G G48A: the self-cleavage was determined as 0.15.

For A36G G48U, the self-cleavage amounted to 0.12.

For the variant A36G G48C, the self-cleavage was determined as 0.15.

Take A36U G35U: the self-cleavage came to 1.04.

Take A36U G35A: the self-cleavage was 0.92.

As for A36U G35C, the self-cleavage was found to be 0.82.

Consider A36U G45C, for which the self-cleavage amounted to 0.05.

With A36U G45U, the self-cleavage is 0.13.

Regarding A36U G45A, the self-cleavage came out at 0.46.

As to A36U C27A, the self-cleavage came to 0.29.

Regarding A36U C27U, the self-cleavage was 0.28.

As to A36U C27G, the self-cleavage turned out to be 0.09.

As for A36U G22C, the self-cleavage turned out to be 0.19.

Regarding A36U G22U, the self-cleavage came to 0.9.

In the case of A36U G22A, the self-cleavage was determined as 1.05.

A36U A41C: the self-cleavage is 0.99.

In the case of A36U A41G, the self-cleavage was 0.68.

On to A36U A41U, for which the self-cleavage amounted to 1.02.

For the variant A36U C15U, the self-cleavage worked out at 0.31.

Turning to A36U C15G, the self-cleavage was 0.4.

A36U C15A: the self-cleavage turned out to be 0.51.

In the case of A36G U12A, the self-cleavage was found to be 0.99.

Consider A36G U12C, for which the self-cleavage turned out to be 0.69.

A36G U12G: the self-cleavage was 0.39.

For the variant A38C C26A, the self-cleavage came to 0.07.

For A38C C26U, the self-cleavage was determined as 0.94.

Take A38C C26G: the self-cleavage worked out at 0.08.

On to A36G G54A, for which the self-cleavage amounted to 1.04.

With A36G G54C, the self-cleavage was 1.01.

For A36G G54U, the self-cleavage turned out to be 0.98.

On to A36U G30A, for which the self-cleavage was found to be 0.03.

For A36U G30U, the self-cleavage is 0.04.

Take A36U G30C: the self-cleavage came out at 0.06.

Turning to A38C G22C, the self-cleavage worked out at 0.09.

As for A38C G22A, the self-cleavage came to 1.04.

Take A38C G22U: the self-cleavage came out at 0.87.

Regarding A38C G47U, the self-cleavage was 0.22.

Consider A38C G47C, for which the self-cleavage came out at 0.08.

As to A38C G47A, the self-cleavage is 0.19.

Take A38C A39G: the self-cleavage is 0.96.

As for A38C A39U, the self-cleavage came out at 0.96.

As to A38C A39C, the self-cleavage was found to be 0.86.

As to A36U A40U, the self-cleavage stood at 0.63.

As to A36U A40C, the self-cleavage was determined as 0.08.

As for A36U A40G, the self-cleavage amounted to 0.84.

Consider A36G G44U, for which the self-cleavage was determined as 0.97.

For A36G G44A, the self-cleavage turned out to be 1.01.

Turning to A36G G44C, the self-cleavage worked out at 0.97.

With A36G G49U, the self-cleavage came to 0.27.

For the variant A36G G49A, the self-cleavage was 0.24.

On to A36G G49C, for which the self-cleavage was determined as 0.08.

In the case of A36U U43G, the self-cleavage was determined as 0.64.

In the case of A36U U43C, the self-cleavage turned out to be 0.38.

Turning to A36U U43A, the self-cleavage stood at 0.99.

Regarding A36U G42C, the self-cleavage turned out to be 0.28.

For A36U G42A, the self-cleavage came to 0.85.

For A36U G42U, the self-cleavage came to 0.12.

As for A38C A7G, the self-cleavage was 0.22.

For A38C A7U, the self-cleavage turned out to be 0.08.

Regarding A38C A7C, the self-cleavage was 0.05.

As to A36U G48U, the self-cleavage came to 0.08.

Regarding A36U G48C, the self-cleavage is 0.09.

As for A36U G48A, the self-cleavage is 0.12.

With A38C G48A, the self-cleavage is 0.09.

A38C G48C: the self-cleavage turned out to be 0.08.

With A38C G48U, the self-cleavage is 0.07.

With A36G U24G, the self-cleavage turned out to be 0.04.

With A36G U24A, the self-cleavage worked out at 0.52.

As to A36G U24C, the self-cleavage stood at 0.44.

A36G G45U: the self-cleavage is 0.21.

Take A36G G45A: the self-cleavage amounted to 0.54.

A36G G45C: the self-cleavage was determined as 0.07.

With A38C G50U, the self-cleavage was 1.04.

As for A38C G50C, the self-cleavage is 1.01.

For A38C G50A, the self-cleavage amounted to 0.75.

For A36U C9A, the self-cleavage came out at 0.47.

On to A36U C9G, for which the self-cleavage stood at 0.9.

A36U C9U: the self-cleavage turned out to be 0.83.

Take A38C C11G: the self-cleavage amounted to 0.5.

On to A38C C11A, for which the self-cleavage stood at 0.74.

As to A38C C11U, the self-cleavage stood at 0.92.

For the variant A36G U18G, the self-cleavage was 0.85.

A36G U18C: the self-cleavage was 0.98.

With A36G U18A, the self-cleavage was determined as 0.98.

For the variant A38C G34U, the self-cleavage is 0.67.

Turning to A38C G34C, the self-cleavage stood at 0.38.

A38C G34A: the self-cleavage is 0.85.

Take A36U C25G: the self-cleavage is 0.1.

A36U C25U: the self-cleavage came out at 0.92.

For A36U C25A, the self-cleavage was 0.12.

For A36G G51C, the self-cleavage is 0.18.

As for A36G G51U, the self-cleavage came to 0.37.

For the variant A36G G51A, the self-cleavage worked out at 0.78.

On to A38C G42U, for which the self-cleavage was determined as 0.07.

Consider A38C G42A, for which the self-cleavage was 0.35.

For A38C G42C, the self-cleavage came to 0.12.

On to A36U A8C, for which the self-cleavage was 0.09.

Take A36U A8U: the self-cleavage was found to be 0.34.

Turning to A36U A8G, the self-cleavage worked out at 0.71.

With A38C C20U, the self-cleavage was 0.95.

For the variant A38C C20G, the self-cleavage was 0.09.

For A38C C20A, the self-cleavage came out at 0.86.

As to A38C C33U, the self-cleavage was determined as 0.79.

With A38C C33A, the self-cleavage was 0.1.

A38C C33G: the self-cleavage was 0.05.

Turning to A36G G30U, the self-cleavage is 0.05.

In the case of A36G G30C, the self-cleavage is 0.05.

Regarding A36G G30A, the self-cleavage was found to be 0.05.

Take A36G C26G: the self-cleavage turned out to be 0.13.

Regarding A36G C26A, the self-cleavage is 0.06.

For A36G C26U, the self-cleavage was 0.98.

Consider A38C G51U, for which the self-cleavage was found to be 0.37.

As to A38C G51C, the self-cleavage is 0.09.

With A38C G51A, the self-cleavage turned out to be 0.69.

Regarding A36U C14U, the self-cleavage amounted to 0.5.

For the variant A36U C14G, the self-cleavage is 0.13.

As to A36U C14A, the self-cleavage turned out to be 0.07.

In the case of A36G G42C, the self-cleavage is 0.24.

Turning to A36G G42A, the self-cleavage was 0.8.

As for A36G G42U, the self-cleavage came to 0.08.

Turning to A38C A40U, the self-cleavage was determined as 0.6.

A38C A40C: the self-cleavage is 0.09.

For A38C A40G, the self-cleavage stood at 0.84.

As to A36U A46U, the self-cleavage was determined as 0.08.

For the variant A36U A46G, the self-cleavage came out at 0.09.

Consider A36U A46C, for which the self-cleavage turned out to be 0.08.

For the variant A38C G35U, the self-cleavage amounted to 0.86.

In the case of A38C G35C, the self-cleavage is 0.36.

A38C G35A: the self-cleavage was determined as 0.84.

As for A38C G45A, the self-cleavage amounted to 0.32.

As for A38C G45U, the self-cleavage was 0.1.

A38C G45C: the self-cleavage was determined as 0.05.

Take A38C G53A: the self-cleavage stood at 0.84.

Regarding A38C G53C, the self-cleavage was determined as 0.08.

For A36G C32U, the self-cleavage is 0.17.

Regarding A36G C32A, the self-cleavage is 0.09.

For the variant A36G C32G, the self-cleavage was 0.16.

Take A38C: the self-cleavage is 1.02.

Consider A36G C21G, for which the self-cleavage was determined as 0.1.

Regarding A36G C21U, the self-cleavage was found to be 1.02.

As to A36G C21A, the self-cleavage turned out to be 0.64.

As to A36U C20U, the self-cleavage worked out at 0.99.

Consider A36U C20A, for which the self-cleavage was 0.82.

A36U C20G: the self-cleavage worked out at 0.19.

On to A36G G34C, for which the self-cleavage is 0.31.

As for A36G G34U, the self-cleavage came to 0.82.

Turning to A36G G34A, the self-cleavage is 0.91.

For A36U G54U, the self-cleavage was determined as 1.02.

Take A36U G54C: the self-cleavage came out at 0.96.

In the case of A36U G54A, the self-cleavage stood at 1.01.
